Measured values as given in ChEMBL document CHEMBL4680153, “New Spisulosine Derivative promotes robust autophagic response to cancer cells” (Eur J Med Chem, 2020).
pIC50: −log10 of the molar value. Active and inactive are the calls of the source. No cut-off for these calls is given here.

Tests used:
DLD-1 [1] = assay: Antiproliferative activity against human DLD-1 cells assessed as reduction in cell growth at 10 uM incubated for 48 hrs by SRB assay relative to control; assay type: functional
Procedure, shortened: (§1)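 Early-passage cells plated at 40% confluency and left overnight, then exposed to 10 μM compound for 48 h. Growth was measured by sulforhodamine B staining, with absorbance at 510 nm. Percent growth inhibition was calculated against untreated cells.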

NCI-H358 = assay: Antiproliferative activity against human NCI-H358 cells assessed as reduction in cell growth at 10 uM incubated for 48 hrs by SRB assay relative to control; assay type: functional; procedure, shortened: as §1
MDA-MB-231 = assay: Antiproliferative activity against human MDA-MB-231 cells assessed as reduction in cell growth at 10 uM incubated for 48 hrs by SRB assay relative to control; assay type: functional; procedure, shortened: as §1
A549 = assay: Antiproliferative activity against human A549 cells assessed as reduction in cell growth at 10 uM incubated for 48 hrs by SRB assay relative to control; assay type: functional; procedure, shortened: as §1
MCF7 = assay: Antiproliferative activity against human MCF7 cells assessed as reduction in cell growth at 10 uM incubated for 48 hrs by SRB assay relative to control; assay type: functional; procedure, shortened: as §1
HT-29 = assay: Antiproliferative activity against human HT-29 cells assessed as reduction in cell growth at 10 uM incubated for 48 hrs by SRB assay relative to control; assay type: functional; procedure, shortened: as §1
DLD-1 [2] = assay: Induction of apoptosis in human DLD-1 cells assessed as increase in PARP cleavage at 5 to 7.5 uM by Western blot analysis; assay type: functional, cell-based; conditions: dose 5-7.5 µM
Procedure, shortened: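 DLD-1 cells were treated at 7.5 μM for 18 h and lysed in NP-40 buffer containing protease and phosphatase inhibitors. Protein was quantified by BCA, and equal amounts were run on 15% SDS-PAGE and transferred to PVDF. Cleaved PARP was probed and detected by enhanced chemiluminescence.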

HL-60 = assay: Cytotoxicity against human HL-60 cell; assay type: functional, cell-based
HCT-116 = assay: Cytotoxicity against human HCT-116 cell; assay type: functional, cell-based
KB = assay: Cytotoxicity against human KB cell; assay type: functional, cell-based
PC-3 = assay: Cytotoxicity against human PC-3 cells assessed as reduction in cell viability incubated for 48 hrs by MTT assay; assay type: functional, cell-based; conditions: PC-3, 48 h
DLD-1 [3] = assay: Induction of apoptosis in human DLD-1 cells assessed as necrotic cells at 7.5 uM incubated for 18 hrs by Annexin V-FITC and propidium iodide staining based flow cytometry analysis (reference value: 4.1 %); assay type: functional
DLD-1 [4] = assay: Induction of apoptosis in human DLD-1 cells assessed as viable cells at 7.5 uM incubated for 18 hrs by Annexin V-FITC and propidium iodide staining based flow cytometry analysis (reference value: 85.2 %); assay type: functional; conditions: read-out: Activity
LNCaP = assay: Cytotoxicity against human LNCaP cells assessed as reduction in cell viability incubated for 48 hrs by MTT assay; assay type: functional, cell-based
DLD-1 [5] = assay: Induction of apoptosis in human DLD-1 cells assessed as early apoptotic cells at 7.5 uM incubated for 18 hrs by Annexin V-FITC and propidium iodide staining based flow cytometry analysis (reference value: 4.95 %); assay type: functional
DLD-1 [6] = assay: Induction of autophagy in human DLD-1 cells assessed as reduction in cell viability at 7.5 uM incubated for 24 hrs in presence of Bafilomycin-A1 by crystal violet staining based phase contrast microscopic analysis; assay type: functional
DLD-1 [7] = assay: Induction of apoptosis in human DLD-1 cells assessed as late apoptotic cells at 7.5 uM incubated for 18 hrs by Annexin V-FITC and propidium iodide staining based flow cytometry analysis (reference value: 5.7 %); assay type: functional

SMILES	inhibition at 10 µM (DLD-1 [1])	inhibition at 10 µM (NCI-H358)	inhibition at 10 µM (MDA-MB-231)	inhibition at 10 µM (A549)	inhibition at 10 µM (MCF7)	inhibition at 10 µM (HT-29)	Activity (DLD-1 [2])	pIC50 (HL-60)	pIC50 (HCT-116)	pIC50 (KB)	pIC50 (PC-3)	Activity (DLD-1 [3])	viability at 7.5 µM (DLD-1 [4])	pIC50 (LNCaP)	Activity (DLD-1 [5])	Activity (DLD-1 [6])	Activity (DLD-1 [7])
CCCCCCCCCCCCCC[C@H](O)[C@H](CN(CC)CC)NC(=O)OC(C)(C)C	14.7%	8.37%	-1.45%	18.5%	18.7%												
CCCCCCCCCCCCCC[C@H](OCOC)[C@H](CN(CCCC)CCCC)NC(=O)OC(C)(C)C	56%	25.1%	22.3%	42.2%	27.1%	15%											
CCCCCCCCCCCCCC[C@H](O)[C@H](CN1CCSCC1)NC(=O)OC(C)(C)C	32.4%	10.8%	6.84%	32%	30.2%	12%											
CCCCCCCCCCCCCC[C@H](OCOC)[C@H](CN1CCN(C)CC1)NC(=O)OC(C)(C)C	31.9%	18.9%	24%	18.2%	28%												
CC(C)(C)OC(=O)N[C@H](CO)CO[Si](c1ccccc1)(c1ccccc1)C(C)(C)C	73.5%	53.4%	32.3%	25.4%	28.3%	46.2%											
CCCCCCCCCCCCCC[C@H](O)[C@H](CN(CCCC)CCCC)NC(=O)OC(C)(C)C	23.4%	9.4%	-9.61%	30%	21.5%	9.83%											
COc1cccc2c1C(=O)c1c(O)c3c(c(O)c1C2=O)C[C@@](O)(C(=O)CO)C[C@@H]3O[C@H]1C[C@H](N)[C@H](O)[C@H](C)O1 [DOXORUBICIN]	76.7%	77.5%	80.2%	80.2%	88.5%	78.4%											
CCCCCCCCCCCCCCC[C@@H](O)[C@H](C)N							Active	7.00	7.00	7.00	6.00	4.2%	78%	6.00	14.2%	Active	3.4%
CCCCCCCCCCCCCC[C@H](OCOC)[C@H](CN(C(C)C)C(C)C)NC(=O)OC(C)(C)C	53.9%	26.6%	31%	22.6%	26.9%	19.9%											
CCCCCCCCCCCCCC[C@H](O)[C@H](CN(C(C)C)C(C)C)NC(=O)OC(C)(C)C	34.8%	11.3%	-1.17%	22.9%	25.3%	11.6%											
CCCCCCCCCCCCCC[C@H](O)[C@H](CO[Si](c1ccccc1)(c1ccccc1)C(C)(C)C)NC(=O)OC(C)(C)C	10.4%	3.11%	-37.5%	14.6%	2.79%	-14.4%											
CCCCCCCCCCCCCC[C@H](OCOC)[C@H](CN1CCCCC1)NC(=O)OC(C)(C)C	43.7%	15.2%	9.84%	19%	27.3%	14.2%											
CCCCCCCCCCCCCC[C@H](OCOC)[C@H](CN(CC)CC)NC(=O)OC(C)(C)C	46.2%	14.9%	0.84%	27.5%	25.2%	-3.21%											
CCCCCCCCCCCCCC[C@H](O)[C@H](Cc1ccc(OC)cc1)NC(=O)OC(C)(C)C	27.9%	6.37%	-16.5%	23.4%	8.77%	-7.41%											
CCCCCCCCCCCCCC[C@H](OCOC)[C@H](CN1CCSCC1)NC(=O)OC(C)(C)C	58.5%	22.7%	4.73%	29.9%	24%	8.57%											
CCCCCCCCCCCCCC[C@H](OCOC)[C@H](CO)NC(=O)OC(C)(C)C	54.8%	18.4%	-5.67%	25.9%	10.2%	22%											
CCCCCCCCCCCCCC[C@H](OCOC)[C@H](CO[Si](c1ccccc1)(c1ccccc1)C(C)(C)C)NC(=O)OC(C)(C)C	-14.6%	-2.89%	-28%	15.1%	-7.95%	-18.8%											
